Numbering of substitutions follows the chain as printed.
Experiments:
[1] = target: T1, PTP1BYAYA (Y152AY153A) (Homo sapiens, UniProt P18031, Y152A/Y153A); test: Fluorescence affinity measurement, PTP1BYAYA; details: binding to PTP1BYAYA
T1 sequence (P18031 1-301 Y152A/Y153A): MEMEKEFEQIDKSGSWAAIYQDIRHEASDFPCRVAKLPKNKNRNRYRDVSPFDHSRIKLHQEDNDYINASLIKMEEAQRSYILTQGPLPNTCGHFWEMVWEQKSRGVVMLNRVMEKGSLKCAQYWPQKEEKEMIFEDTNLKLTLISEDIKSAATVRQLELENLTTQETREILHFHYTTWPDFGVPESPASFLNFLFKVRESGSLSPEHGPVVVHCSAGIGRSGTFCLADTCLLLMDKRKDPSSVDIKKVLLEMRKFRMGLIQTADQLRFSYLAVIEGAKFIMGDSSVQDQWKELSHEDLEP
Outline: (§1)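 Human PTP1B catalytic domain (residues 1-301; Δ7 is 1-284) was expressed in E. coli BL21(DE3) RIL and the His-tag removed with TEV. Protein at 2.5 µM in 50 mM HEPES pH 7.5, 150 mM NaCl, 0.5 mM TCEP was titrated with test compound (0-140 µM), with a DMSO-only control. Fluorescence was read at excitation 280 nm, emission 300-550 nm. KD came from a quadratic single-site fit; triplicate.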

[2] = target: T2, PTP1BT178A (Homo sapiens, UniProt P18031, T178A); test: Fluorescence affinity measurement, PTP1BT178A; details: binding to PTP1BT178A
T2 sequence (P18031 1-301 T178A): T1 sequence (P18031 1-301 Y152A/Y153A) with A152Y, A153Y, T178A
Outline: as §1

[3] = target: T3, PTP1BP185G (Homo sapiens, UniProt P18031, P185G); test: Fluorescence affinity measurement, PTP1BP185G; details: binding to PTP1BP185G (catalytically dead variant)
T3 sequence (P18031 1-301 P185G): T1 sequence (P18031 1-301 Y152A/Y153A) with A152Y, A153Y, P185G
Outline: as §1

[4] = target: T4, PTP1BL192A (Homo sapiens, UniProt P18031, L192A); test: Fluorescence affinity measurement, PTP1BL192A; details: binding to PTP1BL192A
T4 sequence (P18031 1-301 L192A): T1 sequence (P18031 1-301 Y152A/Y153A) with A152Y, A153Y, L192A
Outline: as §1

[5] = target: T5, PTP1BΔ7 (Homo sapiens, UniProt P18031); test: pNPP activity assay with TCS401; assay type: biochemical
T5 sequence (P18031 1-284): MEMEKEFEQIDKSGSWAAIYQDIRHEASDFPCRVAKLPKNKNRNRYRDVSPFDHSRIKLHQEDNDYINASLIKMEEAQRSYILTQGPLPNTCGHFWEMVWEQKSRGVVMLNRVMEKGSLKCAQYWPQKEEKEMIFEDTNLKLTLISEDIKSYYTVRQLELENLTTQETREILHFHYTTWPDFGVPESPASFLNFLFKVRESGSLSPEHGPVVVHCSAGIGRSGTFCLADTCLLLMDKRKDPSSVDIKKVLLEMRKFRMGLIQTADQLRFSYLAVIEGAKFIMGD
Outline: (§2)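 Freshly prepared enzyme (0.15 µM) in 50 mM HEPES pH 7.5, 150 mM NaCl, 0.5 mM TCEP was run with pNPP (0-6000 µM), with or without test compound at 100 or 300 µM (0.4 or 1.2% DMSO). Reactions ran 30 min at 30°C, were stopped with 0.5 M NaOH and read at 405 nm, minus no-enzyme blanks. Km came from Michaelis-Menten fits and Ki from Km,obs = Km(1+[I]/Ki). Duplicates, repeated 3-6 times.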

[6] = target: T6, PTP1B (residues 1-301) (Homo sapiens, UniProt P18031); test: Fluorescence affinity measurement of inhibitor binding to PTP1B; details: binding to PTP1B (wt, 1-301); Table S1
T6 sequence (P18031 1-301): T1 sequence (P18031 1-301 Y152A/Y153A) with A152Y, A153Y

[7] = target: T7, PTP1BN193A (Homo sapiens, UniProt P18031, N193A); test: pNPP activity assay with TCS401; assay type: biochemical
T7 sequence (P18031 1-301 N193A): T1 sequence (P18031 1-301 Y152A/Y153A) with A152Y, A153Y, N193A
Outline: as §2

[8] = target: T8, PTP1BΔ7 (residues 1-284) (Homo sapiens, UniProt P18031); test: Fluorescence affinity measurement, PTP1BΔ7; details: binding to PTP1BΔ7
T8 sequence (P18031 1-284): T5 sequence (P18031 1-284)
Outline: as §1

[9] = target: T7, PTP1BN193A; test: Fluorescence affinity measurement, PTP1BN193A; details: binding to PTP1BN193A
Outline: as §1

[10] = target: T9, PTP1BYAYA (Homo sapiens, UniProt P18031, Y152A/Y153A); test: pNPP activity assay with TCS401; assay type: biochemical
T9 sequence (P18031 1-301 Y152A/Y153A): T1 sequence (P18031 1-301 Y152A/Y153A)
Outline: as §2

O=C(O)C(=O)Nc1sc2c(c1C(=O)O)CCNC2 [TCS401] showed a Kd [1] of 26 ± 3 µM, a Kd [2] of 45 ± 3.5 µM and a Kd [3] of 20 ± 0.6 µM. The Kd [4] was 39 ± 6 µM, the “Ki (competition between substrate and TCS401) compared with PTP1B” value (“Ki … compared with PTP1B” for short) [5] was “higher Ki values” and the Kd [6] was roughly 26 µM. The “Ki … compared with PTP1B” value [7] was “higher Ki values”, the Kd [8] was 33 ± 6 µM and the Kd [9] was 37 ± 4 µM. The “Ki … compared with PTP1B” value [10] was “higher Ki values”.

From article PMC5325675 (Molecular cell, 2017)
